According to ChEMBL document CHEMBL1139923, “Biological evaluation of de-O-sulfonated analogs of salacinol, the role of sulfate anion in the side chain on the alpha-glucosidase inhibitory activity” (Bioorg Med Chem, 2007):
Activity calls are given as the source filed them. No cut-off for these calls is given here.

Assays:
[1] = Inhibition of rat intestinal sucrase
Method in brief: (§1)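 Sucrose (74 mM in the substrate solution, 0.1 M maleate buffer) was the substrate for intestinal α-glucosidase. Test compound was added from a DMSO stock diluted in buffer (2.5% DMSO final) along with enzyme. The mixture ran 30 min at 37 °C and was halted by boiling for 2 min. Released glucose was quantified by the glucose-oxidase method.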

Rattus norvegicus [2] = species: Rattus norvegicus; assay: Inhibition of rat intestinal sucrase at 400 ug/ml; method in brief: as §1
Rattus norvegicus [3] = species: Rattus norvegicus; assay: Inhibition of rat intestinal maltase at 1092 uM
Method in brief: (§2)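 Intestinal α-glucosidase from the in vitro assay with maltose as substrate, 74 mM in the substrate solution. Compound was dissolved in DMSO and diluted in 0.1 M maleate buffer, giving 2.5% DMSO final. Substrate, compound and enzyme solutions were incubated at 37 °C for 30 min, stopped by 2 min in boiling water, and glucose was measured by glucose-oxidase.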

[4] = Inhibition of rat intestinal maltase; method in brief: as §2
Rattus norvegicus [5] = species: Rattus norvegicus; assay: Inhibition of rat intestinal maltase at 400 ug/ml; method in brief: as §2

Row | SMILES | IC50 [1] | inhibition (Rattus norvegicus [2]) | Activity (Rattus norvegicus [3]) | IC50 [4] | inhibition (Rattus norvegicus [5])
1 | OC[C@H](O)[C@H](O)C[S@@+]1C[C@H](O)[C@@H](O)[C@@H]1CO | > 1090 µM | 48% | inactive | > 1090 µM | –
2 | OC[C@@H]1[C@@H](O)[C@H](O)C[S@@+]1C[C@@H](O)[C@@H](O)CO [listing 1 of 2 here] | 3.5 µM | – | – | 14 µM | –
3 | O=S(=O)([O-])O[C@@H](CO)[C@H](O)C[S@+]1C[C@@H](O)[C@H](O)[C@H]1CO [SALACINOL] | 2.5 µM | – | – | 9.6 µM | –
4 | O=S(=O)([O-])O[C@@H](CO)[C@H](O)C[S@@+]1C[C@H](O)[C@@H](O)[C@@H]1CO | > 1200 µM | 21% | – | > 1200 µM | 18%
5 | OC[C@@H]1[C@@H](O)[C@H](O)C[S@@+]1C[C@@H](O)[C@@H](O)CO [listing 2 of 2 here] | 3.7 µM | – | – | 15.6 µM | –
